Results: ChEMBL document CHEMBL1772959, “Comosusols A-D and comosone A: cytotoxic compounds from the brown alga Sporochnus comosus” (J Nat Prod, 2011)

What was measured:
MCF7 = assay: Growth inhibition of human MCF7 cells after 48 hrs by sulforhodamine B assay; format: functional; settings: MCF7, 48 h
Method in brief: (§1)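 Grown in RPMI 1640 with L-glutamine plus 5% fetal bovine serum at 37 C, 5% CO2. Seeded at 5000 cells/well and allowed to attach 24 h. Pure compounds were added from DMSO as serial dilutions in medium over 66.7-0.01 μg/mL final. Cells were TCA-fixed and SRB-stained at 0 and 48 h, with absorbance read at 490 nm. GI50 was taken against vehicle-only and time-0 readings.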

[1] = Growth inhibition of chinese hamster CHOK1 cells after 48 hrs by sulforhodamine B assay; format: cell-based, Cricetulus griseus; settings: CHO-K1 cells
Method in brief: (§2)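 Cultured in MEM with Earle's salts, L-glutamine, nonessential amino acids and sodium pyruvate at 37 C, 5% CO2. Plated at 5000 cells/well with 24 h attachment. Pure compounds were given as serial dilutions from DMSO in medium over 66.7-0.01 μg/mL final. SRB protein staining after TCA fixation at 0 and 48 h, read at 490 nm. GI50 came from comparison with vehicle-only and time-0 values.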

HT-29 = assay: Growth inhibition of human HT-29 cells after 48 hrs by sulforhodamine B assay; format: functional; settings: HT-29, 48 h; method in brief: as §2
NCI-H460 = assay: Growth inhibition of human H460 cells after 48 hrs by sulforhodamine B assay; format: functional; settings: NCI-H460, 48 h; method in brief: as §1
SF-268 = assay: Growth inhibition of human SF268 cells after 48 hrs by sulforhodamine B assay; format: functional; settings: SF-268, 48 h; method in brief: as §1

SMILES	GI50 (MCF7) [µM]	GI50 at 48 h [1] [µM]	GI50 (HT-29) [µM]	GI50 (NCI-H460) [µM]	GI50 (SF-268) [µM]
CC(=O)O[C@H]1CC(C)(C)C(=C=C/C(C)=C/C=C/C(C)=C/C=C/C=C(C)/C=C/C=C(\C)C(=O)C[C@@]23O[C@]2(C)C[C@@H](O)CC3(C)C)[C@](C)(O)C1	8	12	17	14	12
C=CC(C)(C)c1ccc(O)c(CC=C(C)C)c1	27	29	57	37	39
C=CC(C)(C)C1=CC(=O)C(CC=C(C)C)=CC1=O	26	17	37	41	17
CC(C)=CCC1(CC=C(C)C)C[C@@H](O)C=CC1=O [COMOSONE A]	14	17	19	19	13
CC(C)=CCc1cc(O)cc(/C=C\C(C)(C)O)c1O [COMOSUSOL A]	52	57	53	55	55
C=CC(C)(C)c1cc(O)c(/C=C\C(C)(C)O)cc1O [COMOSUSOL B]	6	6	6	6	5
C=CC(C)(C)c1cc(O)c(CC=C(C)C)cc1O [COMOSUSOL C]	25	27	43	29	35
C=CC(C)(C)c1cc(O)c(C(O)C(O)C(C)(C)O)cc1O (stereo not given) [COMOSUSOL D]	46	63	51	54	59
OC[C@@H](O)[C@H](O)[C@H](O)[C@@H](O)CO [GALACTITOL]	> 220	> 220	> 220	> 220	> 220
